Myeloid diff 2 = compounds promoting myeloid differentiation | calls only at 10 µM | AID 624256 | hit rate 1% among 360,000 | ER-HoxA9 myeloid progenitors, lysozyme-GFP differentiation, flow cytometry;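 active means normalized GFP-positive differentiation at or above the plate's own cutoff, the solvent-only control mean plus 3 SD; inconclusive means no clear call, values can overlap the other calls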;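 further: cells exposed to compound for four days before flow analysis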
T cell modulator = modulates CD8 T cell binding to vesicles | 2C CD8+ T cell-vesicle binding, flow cytometry; stronger effect = lower value | response (vesicle binding), % at 7 µM | hit rate 0.068% among 330,000 | AID 2052;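 active means response, share of CD8 T cells binding vesicles, and their 90th percentile fluorescence all below set limits, cut at about 80% in these data, passing the limit was not always enough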;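 further: values below 100% mean blocked vesicle binding to the CD8+ T cells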
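Also added: QL9-peptide-loaded Drosophila micro-vesicles bearing Ld, ICAM-1 and B7-1; Test system: purified 2C TCR transgenic mouse naive CD8+ T cells; Measured by: cytometric PE anti-B7-1 and Alexa647 anti-CD8 signals after 1% paraformaldehyde fixation; Timing: binding step 1.5 h, 37 °C, antibody labelling 20 min, ice.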
DSG3 Ab inh = inhibitors of pemphigus antibody binding to human desmoglein-3; P32926; DSG3-coupled beads, scFv-anti-DSG3-GFP binding, flow cytometry; stronger effect = lower value; binding (percent of control), % at 10 µM; hit rate 0.48% among 310,000; AID 588358;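 active means binding more than 3 SD below its plate's average and above zero; inconclusive means below that plate limit but binding exactly zero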
Vif inh = inhibitors of HIV Vif; HEK293T cells, Vif self-association by quenched fluorescence, imaging, 24 h; inhibition, % at 7.49 µM; hit rate 0.35% among 340,000; in the data active means inhibition above about 50%, passing the limit was not always enough; inconclusive means no clear call, values can overlap the other calls; inactive means below about 31%
* = called active by the depositor; i = inactive; ? = inconclusive; . = no result given; + = active, no number; ! = not confirmed by another sample. A selection: hits, their analogues and other compounds. The true share with any hit is near 1.7%.

SMILES | Myeloid diff 2 | T cell modulator | DSG3 Ab inh | Vif inh
N#CCOc1ccccc1CNC[C@H]1O[C@@H](n2cnc3c(=O)[nH]c(N)nc32)[C@H](O)[C@@H]1O | i | . | . | .
COc1cccc(-c2cc(CNC(=O)[C@H]3O[C@@H](n4ccc(=O)[nH]c4=O)[C@H](O)[C@@H]3O)no2)c1 | i | . | . | .
O=c1cc(-c2ccc(Cl)c(Cl)c2)[nH][nH]1 | i | 179.5 | 97.1 | -3.5
CC(C)(C)n1nnnc1CN(Cc1cccnc1)Cc1ccccc1Cl | + | 285.0 | 97.9 | 26.0
Cc1ccccc1-c1nnc(SCC(=O)Nc2ccc3c(c2)OCCO3)n1N | + | 399.9 | 99.4 | -2.1
O=C1NC[C@@H](CCCCN2C[C@H](Cc3ccc(O)cc3)N(CCc3ccccc3)C(=O)C2=O)N(Cc2ccccc2)C1=O | i | . | . | .
O=C(CSc1ccc(-c2nc3ccccc3[nH]2)cn1)Nc1ccc2c(c1)OCCO2 | i | 407.8 | 87.9 | 55.0*
Cc1noc(/C=C/c2ccco2)c1S(=O)(=O)N1CCC(C(=O)NC(C)c2ccccc2)CC1 (configuration not stated) | + | 409.9 | 103.3 | 20.1
O=C(COC(=O)/C=C/c1ccc(F)cc1)NC1CCS(=O)(=O)C1 (configuration not stated) | i | . | 94.5 | 5.9
COc1ccc2c(c1)C(CC(C)=O)N(c1ccc(-c3cnc(OC)nc3)cc1)C(c1ccsc1)=C2 (configuration not stated) | i | . | . | .
CCOC(=O)[C@]12CCC=C1N(Cc1ccc3c(c1)OCO3)C(=O)[C@H](CC(=O)NCC13CC4CC(CC(C4)C1)C3)C2 | i | . | . | .
O=C(NCCN1CCOCC1)c1ccccc1Cl | i | 229.4 | 98.7 | 0.4
Cn1c(=O)c2ccccc2n2c(CCl)nnc12 | ? | 379.8 | 26.6* | 32.7
Nc1nc(=O)n(C2CCCCO2)cc1Br (configuration not stated) | i | . | . | 4.6
CCOC(=O)C1CCN(CC(O)COc2ccc(C(C)(C)C)cc2)CC1 (configuration not stated) | + | 776.4 | 108.4 | -1.4
O=C(NCc1ccccc1Br)c1cccs1 | + | . | . | 4.0
CC(=O)N(Nc1ccccc1)c1ccccc1 | i | 195.8 | 67.3* | -3.0
CCn1c2ccccc2c2c3ncc4cccn4c3ccc21 | + | 145.4 | 119.2 | 14.3
CCOc1cc(N2CCOCC2)c(OCC)cc1NC(=O)c1ccc(-n2ccnc2)c([N+](=O)[O-])c1 | i | 534.0 | 96.5 | 0.0
c1ccc(-c2nnc(SCc3nc4ccccc4[nH]3)n2Cc2ccco2)cc1 | i | 244.9 | 95.5 | 2.3
COC(=O)c1c(-c2ccc(OC)cc2)sc2ccc(N3CCOCC3)cc12 | i | 338.8 | 66.3* | 12.2
CC1(C(=O)NCc2ccccc2)CSCC(=O)N1CCOc1ccccc1 (configuration not stated) | i | . | . | .
N#C/C(=C(/O)COC(=O)CSc1ccc(Cl)cc1)c1nc2ccccc2[nH]1 | + | 396.1 | 103.6 | 1.4
CC(C)OCCCn1c(=N)c(C(N)=S)cc2c(=O)n3ccccc3nc21 | + | 345.4 | ? | 20.7
Cc1cccn2c(=O)c3cc(C(=O)NCCN4CCOCC4)n(C)c3nc12 | + | 539.8 | . | -0.3
SMILES | Myeloid diff 2 | T cell modulator | DSG3 Ab inh | Vif inh
O=C(C=P(c1ccccc1)(c1ccccc1)c1ccccc1)c1ccccc1-c1ccccc1C(=O)C=P(c1ccccc1)(c1ccccc1)c1ccccc1 | ? | . | 92.2 | -17.2
CCOc1ccc(Nc2ncnc3c2cnn3-c2ccccc2)cc1 | i | 476.8 | 47.6* | -10.3
CCc1cc(=O)oc2cc(OCC(=O)NCCN3CCOCC3)c(Cl)cc12 | ? | 805.6 | 98.8 | 14.0
Nc1cccc(C(=O)O)c1 | i | 500.0 | 105.6 | -4.1
Cc1cccc(-c2noc(CNC(=O)c3ccoc3C)n2)c1 | + | 435.0 | 106.0 | -7.3
Cc1ccc(S(=O)(=O)N2[C@@H](Cc3ccccc3)CO[C@H]2CC(=O)c2cccc3ccccc23)cc1 | i | . | . | .
CN(C)C(=S)NC(=O)C(c1ccccc1)c1ccccc1 | i | 506.3 | -11.9* | -5.5
Cc1ccc(NC(=O)CSCC(=O)Nc2cc(S(=O)(=O)N3CCOCC3)ccc2OC(C)C)cc1 | i | . | 102.2 | -6.9
CCCc1nnc(NC(=O)CCC(=O)NC2CCCc3ccccc32)s1 (configuration not stated) | i | 299.2 | 39.0* | -0.3
Cc1ccc(S(=O)(=O)N(CC(=O)NCCC2=CCCCC2)Cc2ccccc2)cc1 | + | 813.2 | 107.4 | -10.8
CC(C)NC(=O)c1sc2nc3c(c(-c4cccs4)c2c1N)CN(C)CC3 | i | 410.9 | 91.3 | 2.1
COc1ccc(OCCNS(=O)(=O)c2ccccc2)cc1 | i | 162.9 | 121.4 | 52.2*
COC(=O)[C@]12CCCCC=C1N(Cc1ccccc1)C(=O)[C@H](CC(=O)N1CCN(C(=O)c3ccco3)CC1)C2 | i | . | . | .
Cc1cc(C)cc(NC(=S)N2CCC(NC(=O)C3CCCCC3)CC2)c1 | i | 167.2 | . | -5.6
O=C(NCCC1=CCCCC1)c1cc(COc2c(F)cccc2F)on1 | i | 448.6 | 105.3 | -4.6
O=C(/C=C/c1ccncc1)c1cc(Cl)ccc1O | + | 630.2 | 92.3 | 4.4
Cc1cc(-c2csc(NC(=O)c3ccc(=O)[nH]c3)n2)c(C)n1Cc1ccco1 | i | 148.5 | 82.0* | -3.5
ClCCn1cnc2c(SCc3ccccc3)ncnc21 | i | . | 92.0 | 1.9
CCOC(=O)C1C2C=CC3(CN(c4ccccc4CC)C(=O)C13)O2 (configuration not stated) | i | 304.9 | 104.8 | .
CC[N+]1=C(C)C(C)(C)c2cc(C)ccc21 | + | 297.1 | 97.6 | .
COc1ccc([C@H]2CN(c3ccc(OC)cc3)C(=O)[C@@H]2CC(=O)Nc2ccc(Br)cc2)cc1 | + | . | 103.8 | -2.2
Cc1cccc2cc(COC(=O)c3cccc([N+](=O)[O-])c3)c(=O)[nH]c12 | . | 332.3 | . | .
CCCCCC(=O)Nc1ccc(Cc2ccncc2)cc1 | i | 375.9 | 100.0 | 80.1*
CC1(C)CC(N2CCCCC2)=CC(=[N+]2CCCCC2)C1 | + | 187.0 | . | -4.5
Cc1ccc(CNC(=O)c2ccc(C)c(S(=O)(=O)N3CCCCC3)c2)cc1 | i | 192.9 | 103.1 | 0.4
